From publication PMC2587418 (Journal of medicinal chemistry, 2008)
Like-named read-outs stand apart in the source and are kept apart here.

What was measured:
[1] = format: in vivo, rat; conditions: pretreated with 3 (10 mg/kg i.v.)
How it was run: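 Adult male Sprague-Dawley rats (225–250 g) were pretreated by tail vein with a selective CB1 inverse agonist (10 mg/kg, i.v.) or its vehicle. After 15 min they received the test compound (30 μg/kg, i.v.) and were killed by cervical dislocation at 0.25, 0.5, 1, 2, 4 or 8 h, three rats per time point. Frontal cortex was weighed, homogenised in four volumes MeCN with 0.1% HCO2H, and quantified by LC-MS.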

human CB1 receptors = human CB1 receptors (Homo sapiens, UniProt P21554); experiment: CB1 GTPγ35S potency assay; format: biochemical; conditions: ratio of CB2 Kb to CB1 Kb; fold
[2] = monkey; within 10-20 min after injection; cited from earlier work

Chain of human CB1 receptors (P21554 whole entry): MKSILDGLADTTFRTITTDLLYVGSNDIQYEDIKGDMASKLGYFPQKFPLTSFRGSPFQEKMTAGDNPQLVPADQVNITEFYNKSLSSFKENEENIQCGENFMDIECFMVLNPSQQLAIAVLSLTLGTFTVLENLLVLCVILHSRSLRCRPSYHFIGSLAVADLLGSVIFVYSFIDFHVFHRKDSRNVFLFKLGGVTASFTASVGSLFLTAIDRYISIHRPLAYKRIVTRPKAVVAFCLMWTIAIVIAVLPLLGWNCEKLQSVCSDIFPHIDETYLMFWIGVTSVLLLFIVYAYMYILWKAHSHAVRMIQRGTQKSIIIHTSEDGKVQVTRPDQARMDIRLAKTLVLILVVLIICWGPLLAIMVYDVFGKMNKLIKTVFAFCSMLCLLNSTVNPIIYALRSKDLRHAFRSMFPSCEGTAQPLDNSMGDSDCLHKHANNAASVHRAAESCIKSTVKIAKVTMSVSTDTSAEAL

Compound	Ligand quantifiability in frontal cerebral cortex ([1]; at 4 h after injection)	CB1 versus CB2 selectivity (human CB1 receptors)	Ligand quantifiability in frontal cerebral cortex ([1]; at 2 h after injection)	Brain standardized uptake value [2] [% SUV]
COc1cccc([C@H]2C[C@@H](N[C@H](C)c3ccccc3)C(=O)N2c2ccc(C(F)(F)F)cc2)c1 [Ligand 8, (3R,5R)-5-(3-Methoxy-phenyl)-3-((R)-1-phenyl-ethylamino)-1-(4-trifluoromethyl-phenyl)-pyrrolidin-2-one]	not quantifiable			
C[C@@H](N[C@@H]1C[C@H](c2cccc(O[11CH3])c2)N(c2ccc(C(F)(F)F)cc2)C1=O)c1ccccc1 [[^11C]8, [methyl-^11C](3R,5R)-5-(3-methoxy-phenyl)-3-((R)-1-phenyl-ethylamino)-1-(4-trifluoromethyl-phenyl)-pyrrolidin-2-one]				~600
COc1cccc([C@H]2C[C@@H](N[C@H](C)c3ccc(F)cc3)C(=O)N2c2ccc(C(F)(F)F)cc2)c1 [Ligand 16, (3R,5R)-3-[(R)-1-(4-Fluoro-phenyl)-ethylamino]-5-(3-methoxy-phenyl)-1-(4-trifluoromethyl-phenyl)-pyrrolidin-2-one]		2,160		

Continued, in another order:

Ligand quantifiability in frontal cerebral cortex ([1]; at 4 h after injection)	CB1 versus CB2 selectivity (human CB1 receptors)	Ligand quantifiability in frontal cerebral cortex ([1]; at 2 h after injection)	Compound	Brain standardized uptake value [2] [% SUV]
	>19,500	could not be quantified	C[C@@H](N[C@@H]1C[C@H](c2cccc(OCCF)c2)N(c2ccc(C(F)(F)F)cc2)C1=O)c1ccccc1 [Ligand 22, (3R,5R)-5-[3-(2-Fluoro-ethoxy)-phenyl]-3-((R)-1-phenyl-ethylamino)-1-(4-trifluoromethyl-phenyl)-pyrrolidin-2-one]	
not quantifiable	3,580		C[C@@H](N[C@@H]1C[C@H](c2cccc(OCF)c2)N(c2ccc(C(F)(F)F)cc2)C1=O)c1ccccc1 [Ligand 20, (3R,5R)-5-(3-Fluoromethoxy-phenyl)-3-((R)-1-phenyl-ethylamino)-1-(4-trifluoromethyl-phenyl)-pyrrolidin-2-one]	
